Among the data in ChEMBL document CHEMBL1667806, “Synthesis and evaluation of anti-tubercular activity of new dithiocarbamate sugar derivatives” (2011) are MIC values, retold here.

In brackets after ≈: the same amount, converted by molar mass.

For test [1], the system named is Mycobacterium tuberculosis. Kind of test: Antimycobacterial activity against Mycobacterium tuberculosis H37Rv. Type of test: functional.
Test [2] is described as follows: microbe, parasite or virus in culture. Type of test: functional, Mycobacterium bovis BCG str. Tokyo 172. The conditions noted are these: Mycobacterium tuberculosis variant bovis BCG.
The subject of test [3] is Mycolicibacterium smegmatis. Kind of test: microbe, parasite or virus in culture. Type of test: functional. As to conditions: JATA 64.01.
Test [4] can be described thus: microbe, parasite or virus in culture. Type of test: functional, Mycobacterium avium subsp. hominissuis. The conditions noted are these: Mycobacterium avium, 104.
For the next test, the system named is Mycobacterium avium. The experiment in a line: microbe, parasite or virus in culture. It counts as functional, Mycobacterium avium subsp. avium ATCC 25291. The conditions noted are these: ATCC 2529.
Test [5] deals with Staphylococcus aureus. The experiment in a line: Antimicrobial activity against Staphylococcus aureus. Type of test: functional.
The test system of test [6] is Staphylococcus aureus. Kind of test: microbe, parasite or virus in culture. Type of test: functional. The conditions noted are these: 873.
Test [7] has as its system Escherichia coli. Kind of test: Antimicrobial activity against Escherichia coli DH5alpha. Type of test: functional. As to conditions: DH5[alpha].
For test [8], the system named is Staphylococcus aureus. Kind of test: Antimicrobial activity against drug-sensitive Staphylococcus aureus 209PJC-1. It counts as functional.
Test [9] deals with Staphylococcus aureus. Kind of test: Antimicrobial activity against drug-sensitive Staphylococcus aureus RN4220. Type of test: functional.
The test system of test [10] is Staphylococcus aureus. Kind of test: Antimicrobial activity against methicillin-resistant Staphylococcus aureus MF490. It counts as functional.
For test [11], the system named is Enterococcus faecalis. The experiment in a line: Antimicrobial activity against AGs-resistant Enterococcus faecalis ATCC 19433. Type of test: functional.
In test [12] the test system is Enterococcus faecalis. Kind of test: Antimicrobial activity against AGs-resistant Enterococcus faecalis ATCC 19434. It counts as functional.
The subject of test [13] is Escherichia coli. Kind of test: Antimicrobial activity against drug-sensitive Escherichia coli JM109. Type of test: functional.
A further test deals with Klebsiella pneumoniae. Kind of test: Antibacterial activity against […] Klebsiella pneumoniae ATCC BAA-1705. It counts as functional.
In a further test the test system is Pseudomonas aeruginosa. The experiment in a line: Antibacterial activity against drug-sensitive Pseudomonas aeruginosa PAO1. It counts as functional.
Test [14] has as its system Mycobacterium tuberculosis. The experiment in a line: Antimycobacterial activity against drug-sensitive Mycobacterium tuberculosis isolate 1. Type of test: functional.
In test [15] the test system is Mycobacterium tuberculosis. Kind of test: Antimycobacterial activity against drug-sensitive Mycobacterium tuberculosis isolate 2. It counts as functional. In outline: (§1)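 MIC by broth dilution in Middlebrook 7H9 broth supplemented with albumin, dextrose and catalase.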
The subject of test [16] is Mycobacterium tuberculosis. The experiment in a line: Antimycobacterial activity against drug-sensitive Mycobacterium tuberculosis isolate 3. Type of test: functional. Put shortly:
as §1

Test [17] has as its system Mycobacterium tuberculosis. Kind of test: Antimycobacterial activity against drug-sensitive Mycobacterium tuberculosis isolate 4. It counts as functional. In outline:
as §1

The subject of test [18] is Mycobacterium tuberculosis. Kind of test: Antimycobacterial activity against drug-sensitive Mycobacterium tuberculosis isolate 5. Type of test: functional. Put shortly:
as §1

The test system of test [19] is Mycobacterium tuberculosis. The experiment in a line: Antimycobacterial activity against drug-sensitive Mycobacterium tuberculosis isolate 6. It counts as functional. In outline: as §1
In test [20] the test system is Mycobacterium tuberculosis. The experiment in a line: Antimycobacterial activity against drug-sensitive Mycobacterium tuberculosis isolate 7. Type of test: functional. Put shortly: as §1
The test system of test [21] is Mycobacterium tuberculosis. The experiment in a line: Antimycobacterial activity against drug-sensitive Mycobacterium tuberculosis isolate 8. It counts as functional. Put shortly: as §1
In test [22] the test system is Mycobacterium tuberculosis. Kind of test: Antimycobacterial activity against drug-sensitive Mycobacterium tuberculosis isolate 9. Type of test: functional. In outline:
as §1

Test [23] relates to Mycobacterium tuberculosis. The experiment in a line: Antimycobacterial activity against drug-sensitive Mycobacterium tuberculosis isolate 10. It counts as functional. Put shortly: as §1
For test [24], the system named is Mycobacterium tuberculosis. The experiment in a line: Antimycobacterial activity against drug-sensitive Mycobacterium tuberculosis isolate 11. Type of test: functional. In outline:
as §1

Test [25] concerns Mycobacterium tuberculosis. The experiment in a line: Antimycobacterial activity against drug-sensitive Mycobacterium tuberculosis isolate 12. It counts as functional. Put shortly:
as §1

In test [26] the test system is Mycobacterium tuberculosis. The experiment in a line: Antimycobacterial activity against drug-sensitive Mycobacterium tuberculosis isolate 13. Type of test: functional. Put shortly:
as §1

In test [27] the test system is Mycobacterium tuberculosis. The experiment in a line: Antimycobacterial activity against drug-sensitive Mycobacterium tuberculosis isolate 14. It counts as functional. Put shortly:
as §1

In test [28] the test system is Mycobacterium tuberculosis. The experiment in a line: Antimycobacterial activity against drug-sensitive Mycobacterium tuberculosis isolate 15. It counts as functional. In outline:
as §1

For test [29], the system named is Mycobacterium tuberculosis. Kind of test: Antimycobacterial activity against drug-sensitive Mycobacterium tuberculosis isolate 16. It counts as functional. In outline:
as §1

For test [30], the system named is Mycobacterium tuberculosis. Kind of test: Antimycobacterial activity against drug-sensitive Mycobacterium tuberculosis isolate 17. It counts as functional. Put shortly: as §1
For test [31], the system named is Mycobacterium tuberculosis. The experiment in a line: Antimycobacterial activity against drug-sensitive Mycobacterium tuberculosis isolate 18. Type of test: functional. Put shortly: as §1
The subject of test [32] is Mycobacterium tuberculosis. The experiment in a line: Antimycobacterial activity against drug-sensitive Mycobacterium tuberculosis isolate 19. It counts as functional. In outline:
as §1

For test [33], the system named is Mycobacterium tuberculosis. The experiment in a line: Antimycobacterial activity against drug-sensitive Mycobacterium tuberculosis isolate 20. Type of test: functional. Put shortly: as §1

In the case of `CCN(CC)C(=S)[S-].[Na+]` [DITIOCARB SODIUM], the MIC in test [1] was 3.13 µg/mL; in test [2] it was 3.13 µg/mL; in test [3] it was over 100 µg/mL.
For `CC[C@@H](CO)NCCN[C@@H](CC)CO` [ETHAMBUTOL], the MIC was 2.5 µg/mL (≈ 12.2 µM) in test [1]; 1.5 µg/mL (≈ 7.34 µM) in test [2]; 1.6 µg/mL (≈ 7.83 µM) in [4]; 1.6 µg/mL (≈ 7.83 µM) in the test on Mycobacterium avium; over 100 µg/mL in the test with Staphylococcus aureus [5]; over 100 µg/mL in the test with Staphylococcus aureus [6]. Also, the MIC in the test on Escherichia coli [7] was over 100 µg/mL.
With `C[C@@H](O)[C@H]1C(=O)N2C(C(=O)O)=C(SCCNC=N)C[C@H]12` [IMIPENEM ANHYDROUS], the MIC in test [1] was 3.13 µg/mL (≈ 10.5 µM); in test [2], 3.13 µg/mL (≈ 10.5 µM); in the test on Staphylococcus aureus [5] it was 0.1 µg/mL (≈ 0.334 µM); in the test on Staphylococcus aureus [6] it was 0.1 µg/mL (≈ 0.334 µM); against Escherichia coli [7], 0.1 µg/mL (≈ 0.334 µM).
Regarding `NNC(=O)c1ccncc1` [ISONIAZID], the MIC in test [1] is 0.04 µg/mL (≈ 0.292 µM); in test [2], 0.04 µg/mL (≈ 0.292 µM); in test [4] it was 1.56 µg/mL (≈ 11.4 µM); in the test on Mycobacterium avium it was 3.13 µg/mL (≈ 22.8 µM); against Staphylococcus aureus [5], over 100 µg/mL; in the test with Staphylococcus aureus [6], over 100 µg/mL. Besides, in the test on Escherichia coli [7], the MIC is over 100 µg/mL.
Regarding `NC[C@H]1O[C@H](O[C@H]2[C@H](O)[C@@H](O[C@H]3O[C@H](CO)[C@@H](O)[C@H](N)[C@H]3O)[C@H](N)C[C@@H]2N)[C@H](O)[C@@H](O)[C@@H]1O` [KANAMYCIN], the MIC is 1.56 µg/mL (≈ 3.22 µM) in test [1]; 0.3 µg/mL (≈ 0.619 µM) in [2]; 3.13 µg/mL (≈ 6.46 µM) in [4]; 3.13 µg/mL (≈ 6.46 µM) against Mycobacterium avium; 12.5 µg/mL (≈ 25.8 µM) with Staphylococcus aureus [5]; over 100 µg/mL against Staphylococcus aureus [6]. In the test with Escherichia coli [7], this molecule had an MIC of 12.5 µg/mL (≈ 25.8 µM).
Regarding `CC(=O)N[C@@H]1[C@@H](O)[C@H](O)[C@@H](CO)O[C@H]1O` [N-ACETYLGLUCOSAMINE], the MIC (in [1]; in test [2]; in [4]; against Mycobacterium avium; against Staphylococcus aureus [5]; against Staphylococcus aureus [6]) was over 100 µg/mL throughout. In addition, the MIC in the test with Escherichia coli [7] was over 100 µg/mL.
`CC1(C)S[C@@H]2[C@H](NC(=O)Cc3ccccc3)C(=O)N2[C@H]1C(=O)O` [PENICILLIN G]: the MIC in test [1] is 500 µg/mL (≈ 1500 µM); in test [2], 500 µg/mL (≈ 1500 µM); with Staphylococcus aureus [5], 31.3 µg/mL (≈ 93.6 µM); with Staphylococcus aureus [6], over 500 µg/mL; in the test on Escherichia coli [7] it was 25 µg/mL (≈ 74.8 µM).
For the molecule `N.S=C(S)N1CCCC1` [PYRROLIDINE DITHIOCARBAMIC ACID, AMMONIUM SALT], the MIC was 0.2 µg/mL in test [1]; 0.4 µg/mL in test [2]; over 100 µg/mL in [3]; 3.13 µg/mL in test [4]; 3.13 µg/mL in the test with Mycobacterium avium; 12.5 µg/mL in the test with Staphylococcus aureus [5]. Besides, the MIC in the test on Staphylococcus aureus [6] amounted to 12.5 µg/mL; in the test on Escherichia coli [7], 12.5 µg/mL; against Staphylococcus aureus [8], 8 µg/mL; against Staphylococcus aureus [9], 8 µg/mL; with Staphylococcus aureus [10], 8 µg/mL; against Enterococcus faecalis [11], 32 µg/mL. Besides, the MIC is 32 µg/mL against Enterococcus faecalis [12]; over 32 µg/mL in the test with Escherichia coli [13]; over 32 µg/mL in the test with Klebsiella pneumoniae; over 32 µg/mL against Pseudomonas aeruginosa; 0.2 µg/mL in test [14]; 0.2 µg/mL in [15]. The MIC in test [16] amounted to 0.2 µg/mL; in [17] it was 0.2 µg/mL; in test [18] it was 0.2 µg/mL; in test [19], 0.2 µg/mL; in test [20] it was 0.4 µg/mL; in test [21], 0.4 µg/mL. Moreover, the MIC in test [22] was 0.2 µg/mL; in test [23], 0.2 µg/mL; in [24], 0.2 µg/mL; in test [25], 0.2 µg/mL; in test [26], 0.4 µg/mL; in [27], 0.2 µg/mL. Moreover, the MIC turned out to be 0.2 µg/mL in test [28]; 0.2 µg/mL in [29]; 0.2 µg/mL in test [30]; 0.2 µg/mL in [31]; 0.4 µg/mL in test [32]; 0.4 µg/mL in test [33].
`CO[C@H]1/C=C/O[C@@]2(C)Oc3c(C)c(O)c4c(O)c(c(/C=N/N5CCN(C)CC5)c(O)c4c3C2=O)NC(=O)/C(C)=C\C=C\[C@H](C)[C@H](O)[C@@H](C)[C@@H](O)[C@@H](C)[C@H](OC(C)=O)[C@@H]1C` [RIFAMPIN]: the MIC is 0.004 µg/mL (≈ 0.00486 µM) in test [1]; 0.004 µg/mL (≈ 0.00486 µM) in test [2]; 0.25 µg/mL (≈ 0.304 µM) in [4]; under 0.05 µg/mL against Mycobacterium avium; 0.002 µg/mL (≈ 0.00243 µM) against Staphylococcus aureus [5]; 0.004 µg/mL (≈ 0.00486 µM) against Staphylococcus aureus [6]. The same molecule showed an MIC against Escherichia coli [7] of 50 µg/mL (≈ 60.8 µM).
Turning to `CN(C)C(=S)[S-].[Na+]` [SODIUM DIMETHYLCARBAMODITHIOATE], the MIC in test [1] is 1.56 µg/mL; in test [2] it was 1.56 µg/mL; in test [3], over 100 µg/mL; in test [4], over 100 µg/mL; against Mycobacterium avium, over 100 µg/mL; against Staphylococcus aureus [5], over 100 µg/mL. The MIC with Staphylococcus aureus [6] and against Escherichia coli [7] was over 100 µg/mL in each case.
For `CN[C@@H]1[C@H](O[C@H]2[C@H](O[C@H]3[C@H](O)[C@@H](O)[C@H](N=C(N)N)[C@@H](O)[C@@H]3N=C(N)N)O[C@@H](C)[C@]2(O)C=O)O[C@@H](CO)[C@H](O)[C@H]1O` [STREPTOMYCIN], the MIC in test [1] was 0.39 µg/mL (≈ 0.671 µM); in [2], 0.2 µg/mL (≈ 0.344 µM); in [4] it was 1.56 µg/mL (≈ 2.68 µM); in the test with Mycobacterium avium it was 3.13 µg/mL (≈ 5.38 µM); with Staphylococcus aureus [5], 50 µg/mL (≈ 86 µM); against Staphylococcus aureus [6] it was over 100 µg/mL. In addition, in the test on Escherichia coli [7], the MIC turned out to be 50 µg/mL (≈ 86 µM).
